Compound activity (PubChem BioAssay)
Shown are actives, neighbours in structure and some others; about 1.6% of the full set was active somewhere.
T cell modulator: T cell immune modulators affecting CD8 T cell-vesicle binding | 2C CD8+ T cell-vesicle binding, flow cytometry; stronger effect = lower value | response (vesicle binding), % at 7 µM | actives 0.068% (n = 330,000) | AID 2052;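 active = response, share of CD8 T cells binding vesicles, and their 90th percentile fluorescence all below set limits, cut at about 80% in these data, passing the limit was not always enough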;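 also: values below 100% mean blocked vesicle binding to the CD8+ T cells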
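Also added: QL9-peptide-loaded Drosophila micro-vesicles bearing Ld, ICAM-1 and B7-1; Test system: purified 2C TCR transgenic mouse naive CD8+ T cells; Measured by: cytometric PE anti-B7-1 and Alexa647 anti-CD8 signals after 1% paraformaldehyde fixation; Timing: binding step 1.5 h, 37 °C, antibody labelling 20 min, ice.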
JMJD2C inh: inhibitors of human GASC-1 (JMJD2C) demethylase | GST-JMJD2C(1-420) H3K9me3 demethylation, DELFIA europium | inhibition, % at 2.35 µM | actives 0.069% (n = 330,000);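 active = more than half of a compound's replicate wells show inhibition beyond 50%, single wells judged on their own value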;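 also: signal counts dimethyl H3K9 product captured on neutravidin plate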
HDAC3 inhib: human HDAC3 inhibition | recombinant HDAC3, fluorogenic peptide/trypsin coupled, fluorescence | actives 0.15% (n = 320,000) | inhibition, % at 8.3 µM | O15379; in the data active = inhibition above about 26%, passing the limit was not always enough
Arrestin-AP2 inh: inhibitors of human beta-arrestin and AP2 interaction. FITC-arrestin peptide / GST-AP2 beads, flow cytometry; AP2 beta2 appendage carries R879A mutation. inhibition, % at 10 µM. actives 0.31% (n = 340,000);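 active = inhibition above a set limit, near 3 SD of compounds lacking own fluorescence, cut at about 54% in these data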
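Material – GST-tagged AP2 beta2-adaptin appendage (R879A) on 4 µm glutathione beads · Probe or stimulus – fluorescein-tagged arrestin peptide at 50 nM final · Timing – 12 min plus 1 h, RT · Detection – bead flow cytometry, FITC channel · Read-out basis – inhibition as reduced fluorescein signal on beads, percent · Medium – PBS plus Tween 20 (0.05%) and BSA (0.1%)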
LANA-H2B inh: blocks KSHV LANA binding to histone H2A/H2B; inhibition, % (concentration not given with the values); actives 0.6% (n = 320,000); AID 2629; Q9QR71; cell-free LANA-H2A/H2B peptide, fluorescence polarization; in the data active = inhibition mostly above about 10%, no sharp cut-off; inactive = mostly below about 6.7%
DSG3 Ab inh: blocks pemphigus antibody binding to human desmoglein-3 | AID 588358 | DSG3-coupled beads, scFv-anti-DSG3-GFP binding, flow cytometry; stronger effect = lower value | actives 0.48% (n = 310,000) | binding (percent of control), % at 10 µM;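 active = binding more than 3 SD below its plate's average and above zero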;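 also: hits lower antibody fragment binding to DSG3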
Target sequence (P32926 whole entry, looked up, the tested form may be a part): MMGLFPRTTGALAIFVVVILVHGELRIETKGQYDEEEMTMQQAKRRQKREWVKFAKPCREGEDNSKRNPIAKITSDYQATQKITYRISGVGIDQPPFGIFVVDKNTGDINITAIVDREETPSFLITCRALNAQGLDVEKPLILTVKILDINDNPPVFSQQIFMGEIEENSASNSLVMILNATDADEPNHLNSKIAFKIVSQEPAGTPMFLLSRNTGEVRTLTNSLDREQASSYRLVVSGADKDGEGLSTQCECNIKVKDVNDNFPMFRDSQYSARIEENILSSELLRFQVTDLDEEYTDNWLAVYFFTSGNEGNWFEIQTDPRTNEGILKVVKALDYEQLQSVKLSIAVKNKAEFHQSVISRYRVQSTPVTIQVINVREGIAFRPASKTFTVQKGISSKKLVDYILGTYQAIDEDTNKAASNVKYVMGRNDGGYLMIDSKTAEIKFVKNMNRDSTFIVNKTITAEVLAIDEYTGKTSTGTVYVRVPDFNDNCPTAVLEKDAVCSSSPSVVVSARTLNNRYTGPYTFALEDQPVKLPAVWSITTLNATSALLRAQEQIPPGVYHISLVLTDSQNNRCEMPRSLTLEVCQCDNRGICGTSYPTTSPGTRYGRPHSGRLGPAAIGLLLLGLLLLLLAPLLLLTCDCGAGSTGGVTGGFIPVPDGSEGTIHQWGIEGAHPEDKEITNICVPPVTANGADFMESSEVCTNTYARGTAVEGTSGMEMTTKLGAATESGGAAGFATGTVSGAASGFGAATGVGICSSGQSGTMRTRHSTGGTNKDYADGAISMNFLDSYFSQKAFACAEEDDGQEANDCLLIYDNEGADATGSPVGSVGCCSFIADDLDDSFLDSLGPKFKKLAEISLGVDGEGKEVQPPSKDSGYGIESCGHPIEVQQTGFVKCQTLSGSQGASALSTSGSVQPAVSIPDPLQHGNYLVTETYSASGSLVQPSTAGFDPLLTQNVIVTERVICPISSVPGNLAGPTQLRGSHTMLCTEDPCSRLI
A number is an active result; - = inactive; ? = inconclusive; . = no result given; + = active, no number; ! = not confirmed by another sample.

SMILES | T cell modulator | JMJD2C inh | HDAC3 inhib | Arrestin-AP2 inh | LANA-H2B inh | DSG3 Ab inh
CCSC1OC(C(COC(C)=O)OC(C)=O)C(OC(C)=O)C1NC(C)=S (stereo not drawn) | . | . | . | - | . | -
CC(C)(C=O)C1=CC(=O)c2ccccc2C1=O | - | - | - | - | + | -
O=C(Nc1ccc(S(=O)(=O)N2CCCCC2)cc1)C1CC(=O)N(c2ccc(Cl)cc2)C1 (stereo not drawn) | - | - | - | - | - | -
COc1cccc(NC(=O)CN(C)C(=O)C23CC4CC(CC(Cl)(C4)C2)C3)c1 | - | . | - | - | 42 | -
Cc1cc(C)cc(OCCNC(=O)c2cc(S(=O)(=O)N3CCOCC3)ccc2F)c1 | - | - | - | - | - | 58
O=C(OCCCN=C1NS(=O)(=O)c2ccccc21)c1ccc(F)cc1 | - | - | - | - | - | -
CCOC(=O)C1=C(COC(=O)CNC(=O)c2ccc(C)cc2)NC(=O)NC1C (stereo not drawn) | - | - | - | - | - | -
O=C(c1ccc(-c2ccccc2)cc1)N1CCN(c2nc3ccccc3o2)CC1 | . | . | . | - | . | 69
O=c1c2c([N+](=O)[O-])cc([N+](=O)[O-])cc2sn1Cc1ccccc1 | - | - | - | - | - | 36.9
COc1ccc(NC(=O)c2ccco2)cc1NC(=O)c1ccccc1F | - | - | - | - | - | 84.5
O=C(/C=C/c1ccc(F)cc1)Nc1cc(S(=O)(=O)N2CCOCC2)ccc1N1CCCC1 | - | - | - | - | - | -
COc1ccc2c(c1)c(=O)oc1cc(OCC(=O)NCC3CCC(C(=O)O)CC3)ccc12 (stereo not drawn) | - | - | - | - | - | -19
COc1ccc(NC(=O)c2ccc3c(c2)C(=O)N(Cc2cccnc2)C3=O)cc1 | - | - | - | - | - | 70
Cc1cc(-c2csc(NC(=O)c3ccc(=O)[nH]c3)n2)c(C)n1Cc1ccco1 | - | - | - | - | - | 82
COc1ccc2cc(C[C@@H]3CC[C@@H](CO)O3)ccc2c1 | . | . | . | - | . | -
CC(NC(=O)CSc1nnc(COc2ccccc2)o1)c1ccccc1 (stereo not drawn) | - | - | - | - | 20 | -
Cc1ccc2c(c1)NC(=O)c1cccnc1N2 | - | - | - | - | - | -
O=C(O)CCC(=O)OCCN(Cc1ccc(Oc2ccc([N+](=O)[O-])cc2)cc1)C(=O)C(Cl)Cl | . | . | . | - | . | -
O=C(CN1C(=O)NC2(CCCCCC2)C1=O)NCCc1ccccc1 | - | - | - | - | 186 | -
COc1ccc(CNC(=O)c2ccc(-c3ccccc3)cc2)cc1OC | - | - | . | - | - | 76.2
N#C/C(C(=O)NCc1ccccc1)=C1/N=C(NC(=O)c2cccs2)c2ccccc21 | - | - | - | - | - | 85
Cc1ccc(CN2CC(C(=O)N3CCN(S(=O)(=O)c4c(F)cccc4F)CC3)CC2=O)cc1 (stereo not drawn) | - | - | - | - | - | -
Cc1cc2c(=O)n(Cc3ccco3)c(SCC(=O)c3ccc(Cl)s3)nc2s1 | - | - | 26.9 | - | - | -
COc1ccc(OCC(=O)Nc2ccc(N3CCN(C(=O)c4ccco4)CC3)cc2)cc1 | - | - | - | - | - | -
O=C(N/N=C/c1ccccn1)c1sc2ccccc2c1Cl | - | - | - | - | - | -
SMILES | T cell modulator | JMJD2C inh | HDAC3 inhib | Arrestin-AP2 inh | LANA-H2B inh | DSG3 Ab inh
Cc1ccc(-c2cc(C(=O)Nc3cccnc3)c3ccccc3n2)o1 | - | - | ? | - | - | 81
Cc1ccc(CN2CCC[C@]3(N[C@H](c4ccc(C(F)(F)F)cc4)[C@@H]4C(=O)N(Cc5ccccc5)C(=O)[C@@H]43)C2=O)cc1 | . | . | . | . | . | -
O=C(c1ccc(S(=O)(=O)N2CCOCC2)cc1)N1CCc2ccccc21 | - | - | - | - | - | .
CN(C(=O)CSc1nc2ccccc2n1C)C1CCS(=O)(=O)C1 (stereo not drawn) | - | - | - | - | - | -
CCOC(=O)CC(=O)CSc1nc2sc(C)cc2c(=O)n1Cc1ccco1 | - | - | - | - | - | -
CC1CCN(S(=O)(=O)c2ccc(NC(=O)Cc3ccc(S(=O)(=O)N4CCOCC4)s3)cc2)CC1 | - | - | - | - | + | -
Cc1ncc(CN2CCC(CO)(CCc3ccccc3)CC2)s1 | - | - | - | - | 16.3 | -
CCCCCCNC(=O)C(C#N)c1nc2ccccc2nc1N1CCCC1 (stereo not drawn) | - | - | - | - | 155 | -
CCCCn1c2nc3ccccc3nc2c2c(=O)n(-c3ccccc3)cnc21 | - | - | - | - | - | -
COc1ccc(C(=O)NCc2cnn(C)c2C)cc1OC1CCN(C(C)C)CC1 | - | - | . | - | - | .
Cc1ccc(NC(=O)C(Cc2ccccc2)NC(=O)OCc2ccccc2)cc1C (stereo not drawn) | - | - | - | - | - | -
COc1ccc(S(=O)(=O)n2nc(OC(C)=O)cc2N)cc1 | . | - | - | - | - | -
O=C1CC(=O)N(Cc2ccco2)C(=O)N1 | - | 52 | - | - | - | -
O=C(Nc1ccc(C(F)(F)F)cc1)C1CCCCN1S(=O)(=O)c1ccccc1 (stereo not drawn) | - | . | . | - | . | -
CCOc1ccc(NC(=O)CN(c2ccc(OC)cc2)S(=O)(=O)c2cccs2)cc1 | - | - | - | - | - | -
COc1ccc(C(C(=O)NC(C)(C)C)N(CCC(C)C)C(=O)CCC(=O)Nc2cc(C)on2)cc1 (stereo not drawn) | - | - | - | - | 18.8 | -
COc1ccc(S(=O)(=O)NNC(=O)C23CC4CC(CC(C4)C2)C3)cc1 | - | - | - | - | - | -
CCOc1ccccc1OCC(=O)Nc1ccc(N2CCOCC2)cc1N1CCOCC1 | . | . | . | - | . | -
O=C(Cc1ccc(S(=O)(=O)N2CCOCC2)s1)Nc1cc(Cl)ccc1Cl | - | - | - | - | + | -
O=C(c1cccn2c(=O)c3cc4ccccc4cc3nc12)N1CCN(c2ccccc2)CC1 | - | - | - | . | 13 | .
COC(=O)c1cc(OC)c(OC)cc1NC(=O)C(C)Sc1ccc(C)cc1 (stereo not drawn) | - | - | - | - | - | -
COc1ccc(C)cc1NC(=O)CN1CCCC1c1ccc2c(c1)OCCCO2 (stereo not drawn) | - | - | - | - | - | -
COc1cc(C(=O)OCC(=O)Nc2cccc(S(=O)(=O)N3CCCC3)c2)ccc1OCC(C)C | - | - | - | - | - | -
CN1CCc2cccc3c2[C@@H]1Cc1ccc(O)c(O)c1-3 | - | ? | . | - | + | -
COc1ccc(S(=O)(=O)N2CCN(C(=O)c3cc4c(s3)CCC4)CC2)cc1 | - | - | - | - | - | -
CCCCn1nc(-c2ccccc2)c2nc3ccccc3nc21 | - | - | - | . | 25 | .
Cc1ccc(OCc2nnc(SCC(=O)CC(=O)Nc3ccccc3)o2)cc1 | - | - | - | - | 17 | -
COc1ccc(C(=O)Oc2cc(N)n(S(=O)(=O)c3ccccc3)n2)cc1 | - | - | ? | - | - | -
Cc1ccc(CC(=O)Nc2nc3ccccc3s2)cc1 | - | - | - | - | 24 | .
COc1ccc(C(=O)n2c(-c3ccco3)nc3ccccc32)cc1 | - | - | 43.5 | - | - | -
